Experimental data collected from several papers.
Read-out: cell growth or viability

Compound | cell line | test | conditions | IC50
c1ccc(-c2cnc3c(n2)CCCC3)cc1 | MCF-10A | – | 48 h | > 50 µM
COc1cc(Nc2nccc(-c3cnn4nc(OC)ccc34)n2)cc(C(F)(F)F)c1 | SCLC-21H | ATP luminescence | – | 0.36 µM
NCCc1ccc(O)c(O)c1 | CAL-27 | – | 72 h | > 20 µM
CC(C)Oc1cccc(-c2cnc3c(n2)CCCC3)c1 | MCF-10A | – | 48 h | 25 to 50 µM
O=C1CCCCC1C1C2C=CC=CC1/C(=C/c1ccccc1)C2 (stereo not drawn) | K562 | flow cytometry | – | 0.059 µM
CC1(C)S[C@@H]2[C@H](NC(=O)[C@H](N)c3ccc(O)cc3)C(=O)N2[C@H]1C(=O)O | VCaP | CCK-8 | 72 h | > 30 µM
CC(C)c1cccc(C(C)C)c1N1CCN(c2c(C(C)C)cccc2C(C)C)C1=[Se] | HCT-15 | MTT | 72 h | 15.8 µM
O=C(C=C[c-]1cccc1)c1sccc1Br.[Fe+2].c1cc[cH-]c1 | 4T1 | MTT | 72 h | 32.9 µM
CCCCOc1ccc(-c2cnc3c(n2)CCCC3)cc1 | MCF-10A | – | 48 h | 25 to 50 µM
Clc1ccc2c(c1)N=C(N1CCNCC1)c1ccccc1N2 | CAL-27 | – | 72 h | > 20 µM
COc1ccc(-c2cnc3c(n2)CCCC3)cc1Cl | MCF-10A | – | 48 h | 35.7 µM
CC(C)c1cc(-c2n[nH]c(=O)n2-c2ccc3c(ccn3C)c2)c(O)cc1O | MDA-MB-415 | imaging | 24 h | 0.024 µM
O=C(O)c1cc(/N=N/c2ccc(S(=O)(=O)Nc3ccccn3)cc2)ccc1O | VCaP | CCK-8 | 72 h | > 30 µM
Nc1nc(Nc2ccccc2)nc2c1ncn2[C@@H]1O[C@H](CO)[C@@H](O)[C@H]1O | CAL-27 | – | 72 h | > 20 µM
O=C(c1cc(Cl)c(Cl)[nH]1)c1c(O)ccc(Cc2ccc(O)c(C(=O)c3cc(Cl)c(Cl)[nH]3)c2O)c1O | MDCK | MTT | 72 h | 25 µg/mL
Clc1ccc(N2CCN(Cc3c[nH]c4ncccc34)CC2)cc1 | CAL-27 | – | 72 h | > 20 µM
CC(=O)O[C@@]12CO[C@@H]1C[C@H](O)[C@@]1(C)C(=O)[C@H](O)C3=C(C)[C@@H](OC(=O)[C@H](O)[C@@H](NC(=O)OC(C)(C)C)c4ccccc4)C[C@@](O)([C@@H](OC(=O)c4ccccc4)[C@H]21)C3(C)C | 4T1 | CCK-8 | 72 h | 0.118 µM
O=C(NC(=S)NCc1ccc(CNC(=S)NC(=O)c2ccc3ccccc3c2)cc1)c1ccc2ccccc2c1 | MCF-10A | – | 48 h | 91.4 µM
Cc1ccc(C(=O)Nc2ccc(Oc3cc4cnn(C)c4cc3-c3cn[nH]c3)c(F)c2)c(=O)n1-c1ccc(F)cc1 | NCI-H1993 | ATP luminescence | – | 0.076 µM
CCN(CC)CCOC(=O)C1(c2ccc([N+](=O)[O-])cc2)CCCC1 | CAL-27 | – | 72 h | > 20 µM
C=CC1=C(C(=O)O)N2C(=O)[C@@H](NC(=O)/C(=N\OCC(=O)O)c3csc(N)n3)[C@H]2SC1 | VCaP | CCK-8 | 72 h | > 30 µM
O=C(c1cc(Cl)c(Cl)[nH]1)c1c(O)ccc(C(c2csc(-c3ccccc3O)n2)c2ccc(O)c(C(=O)c3cc(Cl)c(Cl)[nH]3)c2O)c1O | MDCK | MTT | 72 h | 67 µg/mL
CCCCOc1cccc(-c2cnc3c(n2)CCCC3)c1 | MCF-10A | – | 48 h | > 50 µM
COc1cccc2c1C(=O)c1c(O)c3c(c(O)c1C2=O)C[C@@](O)(C(=O)CO)C[C@@H]3O[C@H]1C[C@H](N)[C@H](O)[C@H](C)O1 | MCF-10A | – | 48 h | 77 µM
O=C1Nc2ccc(Cl)cc2[C@@](C#CC2CC2)(C(F)(F)F)O1 | CAL-27 | – | 72 h | > 20 µM
S=C(NN=Cc1ccc(Cl)s1)Nc1ccccc1 | CRFK | – | – | 10.1 µM
N#Cc1ccc(COC[C@H]2O[C@@H](n3c(NCc4ccc(Cl)c(Cl)c4)nc4c(N)ncnc43)[C@H](O)[C@@H]2O)cc1 | CAL-27 | – | 72 h | > 20 µM
CC(C)C[C@H](NC(=O)[C@H](Cc1ccccc1)NC(=O)c1cnccn1)B(O)O | P31-FUJ | ATP luminescence | – | 0.0051 µM
CC(C)C(=O)SCCCCCCC(=O)Nc1nc(-c2ccccc2)cs1 | CAL-27 | – | 72 h | 1.15 µM
C[C@H]1[C@@H](O)O[C@@H]2O[C@@]3(C)CC[C@H]4[C@H](C)CC[C@@H]1[C@@]24OO3 | MCF-10A | CCK-8 | 48 h | 44.4 µM
